From ChEMBL document CHEMBL1122854, “Novel bis[1,6-dihydro-6,6-dimethyl-1,3,5-triazine-2,4-diamines] as antitrypanosomal agents” (1985)
Values joined by “and” are separate entries in the source; they are usually repeats but may differ in a detail not shown here. Identical values can stand only once.

What was measured:
Type in all cases: functional
Conditions in all cases: route subcutaneous
[1] = test system: Trypanosoma brucei rhodesiense; test: Antitrypanosomal activity was evaluated against Trypanosoma rhodesiense infections in mice, at dose 424 mg/kg, administered subcutaneously;Toxic
Procedure, shortened: (§1)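 IUR/HA Swiss mice (six weeks old, 30-32 g) infected i.p. with Wellcome CT strain T. rhodesiense. A single subcutaneous dose in peanut oil was given about 2 h after inoculation, with five mice per dose level. Positive control was stilbamidine or 2-hydroxystilbamidine isethionate at 40 mg/kg. Deaths before day 4 were scored toxic, and 30-day survivors cured.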

[2] = test system: Trypanosoma brucei rhodesiense; test: Antitrypanosomal activity against Trypanosoma rhodesiense infections in mice, 106 mg/kg administered subcutaneously
Procedure, shortened: (§2)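 Six-week-old IUR/HA Swiss mice (30-32 g), 5 per dose, infected ip with 0.5 mL of a 1:50 000 dilution of heparinized heart blood from donor mice infected 3 days before (Wellcome CT strain). Single sc dose in peanut oil about 2 h post-inoculation. Deaths before day 4 counted toxic. ΔMST versus untreated controls; survivors at 30 days counted cured.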

[3] = test system: Trypanosoma brucei rhodesiense; test: Anti-trypanosomal activity against Trypanosoma rhodesiense infections in mice, 26 mg/kg administered subcutaneously; procedure, shortened: as §2
[4] = test system: Trypanosoma brucei rhodesiense; test: Antitrypanosomal activity was evaluated against Trypanosoma rhodesiense infections in mice, at dose 424 mg/kg, administered subcutaneously; procedure, shortened: as §2
[5] = test system: Trypanosoma brucei rhodesiense; test: Antitrypanosomal activity against Trypanosoma rhodesiense infections in mice, 424 mg/kg administered subcutaneously; procedure, shortened: as §1
[6] = test system: Trypanosoma brucei rhodesiense; test: Antitrypanosomal activity was evaluated against Trypanosoma rhodesiense infections in mice, at dose 106 mg/kg, administered subcutaneously;Toxic; procedure, shortened: as §1
[7] = test system: Trypanosoma brucei rhodesiense; test: Antitrypanosomal activity was evaluated against Trypanosoma rhodesiense infections in mice, at dose 1.6 mg/kg, administered subcutaneously; procedure, shortened: as §2
[8] = test system: Trypanosoma brucei rhodesiense; test: Antitrypanosomal activity against Trypanosoma rhodesiense infections in mice, 3.3 mg/kg administered subcutaneously; procedure, shortened: as §2
[9] = test system: Trypanosoma brucei rhodesiense; test: Antitrypanosomal activity against Trypanosoma rhodesiense infections in mice, 6.6 mg/kg administered subcutaneously; procedure, shortened: as §2
[10] = test system: Mus musculus; test: Antitrypanosomal activity was evaluated against Trypanosoma rhodesiense infections in mice, at dose 212 mg/kg, administered subcutaneously;Cures; procedure, shortened: as §1
[11] = test system: Mus musculus; test: Antitrypanosomal activity was evaluated against Trypanosoma rhodesiense infections in mice, at dose 26 mg/kg, administered subcutaneously;Cures; procedure, shortened: as §1
[12] = test system: Mus musculus; test: Antitrypanosomal activity was evaluated against Trypanosoma rhodesiense infections in mice, at dose 106 mg/kg, administered subcutaneously;Cures; procedure, shortened: as §1
[13] = test system: Mus musculus; test: Antitrypanosomal activity was evaluated against Trypanosoma rhodesiense infections in mice, at dose 424 mg/kg, administered subcutaneously;Cures; procedure, shortened: as §1
[14] = test system: Mus musculus; test: Antitrypanosomal activity was evaluated against Trypanosoma rhodesiense infections in mice, at dose 53 mg/kg, administered subcutaneously;Cures; procedure, shortened: as §1
[15] = test system: Mus musculus; test: Antitrypanosomal activity was evaluated against Trypanosoma rhodesiense infections in mice, at dose 212 mg/kg, administered subcutaneously;Toxic; procedure, shortened: as §1
[16] = test system: Trypanosoma brucei rhodesiense; test: (§3) Antitrypanosomal activity was evaluated against Trypanosoma rhodesiense infections in mice, at dose 212 mg/kg, administered subcutaneously; procedure, shortened: as §2
[17] = test system: Trypanosoma brucei rhodesiense; test: Antitrypanosomal activity was evaluated against Trypanosoma rhodesiense infections in mice, at dose 53 mg/kg, administered subcutaneously; procedure, shortened: as §2
[18] = test system: Trypanosoma brucei rhodesiense; test: Antitrypanosomal activity was evaluated against Trypanosoma rhodesiense infections in mice, at dose 106 mg/kg, administered subcutaneously; procedure, shortened: as §1
[19] = test system: Mus musculus; test: Antitrypanosomal activity was evaluated against Trypanosoma rhodesiense infections in mice, at dose 13 mg/kg, administered subcutaneously;Cures; procedure, shortened: as §1
[20] = test system: Mus musculus; test: Antitrypanosomal activity was evaluated against Trypanosoma rhodesiense infections in mice, at dose 6.6 mg/kg, administered subcutaneously;Cures; procedure, shortened: as §1
[21] = test system: Mus musculus; test: as §3; procedure, shortened: as §1
[22] = test system: Trypanosoma brucei rhodesiense; test: Antitrypanosomal activity was evaluated against Trypanosoma rhodesiense infections in mice, at dose 26 mg/kg, administered subcutaneously;Toxic; procedure, shortened: as §1
[23] = test system: Mus musculus; test: Antitrypanosomal activity was evaluated against Trypanosoma rhodesiense infections in mice, at dose 6.6 mg/kg, administered subcutaneously; procedure, shortened: as §1
[24] = test system: Trypanosoma brucei rhodesiense; test: Antitrypanosomal activity was evaluated against Trypanosoma rhodesiense infections in mice, at dose 26 mg/kg, administered subcutaneously; procedure, shortened: as §1
[25] = test system: Mus musculus; test: Antitrypanosomal activity was evaluated against Trypanosoma rhodesiense infections in mice, at dose 13 mg/kg, administered subcutaneously; procedure, shortened: as §1

SMILES: Cc1ccc(N2C(N)=NC(N)=NC2(C)C)cc1NC(=O)Nc1cc(N2C(N)=NC(N)=NC2(C)C)ccc1C.Cl.Cl
- Toxic [1]: 3
- Delta MST [2]: -0.1 days
- Delta MST [3]: -0.1 days
- Delta MST [4]: -0.1 days

SMILES: CC1(C)N=C(N)N=C(N)N1c1ccc2c(c1)S(=O)(=O)c1cc(N3C(N)=NC(N)=NC3(C)C)ccc1C2.Cl.Cl
- Toxic [5]: 5
- Toxic [6]: 4
- Delta MST [7]: 0 days
- Delta MST [2]: -0.3 days
- Delta MST [3]: 0 days
- Delta MST [8]: 0 days
- Delta MST [9]: 0.2 days

SMILES: Cl.Cl.NC1=NC2(CCCCC2)N(c2ccc(CCc3ccc(N4C(N)=NC(N)=NC45CCCCC5)cc3)cc2)C(N)=N1
- Cures [10]: 3
- Cures [11]: 2
- Cures [12]: 3
- Cures [13]: 4
- Cures [14]: 2
- Toxic [1]: 1
- Toxic [15]: 1
- Delta MST [2]: 12 days
- Delta MST [16]: 11 days
- Delta MST [3]: 1.3 days
- Delta MST [17]: 9 days

SMILES: CC1(C)N=C(N)NC(Nc2ccc(NC3=NC(C)(C)N=C(N)N3)cc2)=N1.Cl.Cl
- Toxic [5]: 5
- Toxic [18]: 4
- Delta MST [2]: 1.9 days
- Delta MST [3]: 1.3 days

SMILES: CC1(C)N=C(N)N=C(N)N1c1cc(C(=O)O)cc(N2C(N)=NC(N)=NC2(C)C)c1.Cl.Cl
- Delta MST [2]: 0.1 days
- Delta MST [3]: -0.1 days
- Delta MST [4]: -0.1 days

SMILES: COc1cc(-c2ccc(N3C(N)=NC(N)=NC3(C)C)c(OC)c2)ccc1N1C(N)=NC(N)=NC1(C)C.Cl.Cl
- Cures [19]: 3
- Cures [10]: 2
- Cures [11]: 4
- Cures [12]: 2
- Cures [20]: 3
- Cures [14]: 3
- Toxic [5]: 5
- Delta MST [7]: 2.2 days
- Delta MST [2]: 11.2 days
- Delta MST [16]: 3.2 days
- Delta MST [3]: 8.9 days
- Delta MST [8]: 7.2 days
- Delta MST [9]: 13.5 days
- Delta MST [17]: 4.9 days

SMILES: Cl.Cl.NC1=NC(C2CCC3(CC2)N=C(N)N=C(N)N3c2ccc(Cl)cc2)N(c2ccc(Cl)cc2)C(N)=N1 (configuration not stated)
- Toxic [5]: 5
- Toxic [18]: 4
- Delta MST [3]: 1 days

SMILES: CC1(C)N=C(N)N=C(N)N1c1ccc(C(c2ccccc2)c2ccc(N3C(N)=NC(N)=NC3(C)C)cc2)cc1.Cl.Cl
- Toxic [5]: 5
- Toxic [18]: 2
- Toxic [21]: 2
- Delta MST [2]: 4.3 days
- Delta MST [16]: 4.3 days
- Delta MST ([17]; 53 mg/kg): 2.3 days and 2.8 days

SMILES: Cc1ccc(NC(=O)Nc2ccc(C)c(N3C(N)=NC(N)=NC3(C)C)c2)cc1N1C(N)=NC(N)=NC1(C)C.Cl.Cl
- Toxic [22]: 2
- Toxic [5]: 5
- Toxic [6]: 2
- Delta MST [2]: 0 days
- Delta MST [3]: 0 days

SMILES: CC1(C)N=C(N)N=C(N)N1c1ccc(OCCCCCCCCCCOc2ccc(N3C(N)=NC(N)=NC3(C)C)cc2)cc1.Cl.Cl
- Delta MST [2]: 0.1 days
- Delta MST [3]: -0.1 days
- Delta MST [4]: 0.1 days

SMILES: CC1(C)N=C(N)N=C(N)N1c1ccc(OCCCCOc2ccc(N3C(N)=NC(N)=NC3(C)C)cc2)cc1.Cl.Cl
- Toxic [22]: 1
- Toxic [5]: 5
- Toxic [6]: 4
- Delta MST [7]: 0 days
- Delta MST [2]: 1 days
- Delta MST [3]: 0.3 days
- Delta MST [8]: 0.2 days
- Delta MST [9]: 0 days

SMILES: CC1(C)N=C(N)N=C(N)N1c1ccc(OCCCCCCOc2ccc(N3C(N)=NC(N)=NC3(C)C)cc2)cc1.Cl.Cl
- Toxic [5]: 5
- Toxic [23]: 1
- Toxic [24]: 5
- Toxic [18]: 5
- Toxic [25]: 5

SMILES: CC1(C)N=C(N)N=C(N)N1c1ccc(Cc2ccc(N3C(N)=NC(N)=NC3(C)C)cc2[N+](=O)[O-])c([N+](=O)[O-])c1.Cl.Cl
- Toxic [5]: 5
- Toxic [18]: 5
- Delta MST [3]: 0.6 days

SMILES: Cc1cc(S(=O)(=O)c2ccc(N3C(N)=NC(N)=NC3(C)C)cc2)ccc1N1C(N)=NC(N)=NC1(C)C.Cl.Cl
- Toxic [22]: 4
- Toxic [5]: 5
- Toxic [18]: 5
- Delta MST [3]: 0.7 days
- Delta MST [8]: 0.2 days
- Delta MST [9]: 0.4 days

SMILES: CC1(C)N=C(N)N=C(N)N1c1cc(Cl)c(N2C(N)=NC(N)=NC2(C)C)c(Cl)c1.Cl.Cl
- Toxic [15]: 4
- Delta MST [16]: -0.2 days
- Delta MST [17]: -0.2 days

SMILES: CC1(C)N=C(N)N=C(N)N1c1ccc(OCCCCCCCCCCCCOc2ccc(N3C(N)=NC(N)=NC3(C)C)cc2)cc1.Cl.Cl
- Delta MST [2]: 0.8 days
- Delta MST [16]: 0.8 days
- Delta MST [3]: 0.2 days
- Delta MST [4]: 0.8 days
- Delta MST [17]: 0.4 days

SMILES: CC1(C)N=C(N)N=C(N)N1c1cccc2c(N3C(N)=NC(N)=NC3(C)C)cccc12.Cl.Cl
- Toxic [1]: 3
- Delta MST [2]: -0.3 days
- Delta MST [3]: 1.1 days
- Delta MST [4]: -0.3 days

SMILES: CC1(C)N=C(N)N=C(N)N1c1cccc(N2C(N)=NC(N)=NC2(C)C)c1.Cl.Cl
- Toxic [5]: 5
- Toxic [24]: 1
- Toxic [18]: 5
- Delta MST [7]: 0 days
- Delta MST [3]: 0 days
- Delta MST [8]: 0 days
- Delta MST [9]: 0 days

SMILES: CC1(C)N=C(N)N=C(N)N1c1ccc(N2C(N)=NC(N)=NC2(C)C)cc1.Cl.Cl
- Toxic [5]: 3
- Delta MST [7]: 0.1 days
- Delta MST [2]: 0.2 days
- Delta MST [3]: 0 days
- Delta MST [8]: -0.1 days
- Delta MST [4]: 1 days
- Delta MST [9]: 0.1 days

SMILES: CC1(C)N=C(N)N=C(N)N1c1ccc(OCCCCCOc2ccc(N3C(N)=NC(N)=NC3(C)C)cc2)cc1.Cl.Cl
- Toxic [5]: 5
- Toxic [24]: 5
- Toxic [18]: 5
- Toxic [25]: 5
- Delta MST [7]: 0 days
- Delta MST [8]: 0.2 days
- Delta MST [9]: 0.4 days

SMILES: CC1(C)N=C(N)N=C(N)N1c1ccc(OCCOc2ccc(N3C(N)=NC(N)=NC3(C)C)cc2)cc1.Cl.Cl
- Toxic [22]: 4
- Toxic [5]: 5
- Toxic [18]: 5
- Delta MST [7]: 2.8 days
- Delta MST [3]: 8.9 days
- Delta MST [8]: 1 days
- Delta MST [9]: 2.6 days

SMILES: CC1(C)N=C(N)N=C(N)N1c1ccc2oc3ccc(N4C(N)=NC(N)=NC4(C)C)cc3c2c1.Cl.Cl
- Toxic [5]: 5
- Toxic [18]: 5
- Delta MST [7]: 0.2 days
- Delta MST [3]: -0.2 days
- Delta MST [9]: -0.2 days

SMILES: CC1(C)N=C(N)N=C(N)N1c1ccc(Sc2ccc(N3C(N)=NC(N)=NC3(C)C)cc2)cc1.Cl.Cl
- Toxic [22]: 1
- Toxic [5]: 5
- Toxic [18]: 5
- Delta MST [3]: 2.7 days
- Delta MST [8]: 0.6 days
- Delta MST [9]: 0.6 days

SMILES: CC1(C)N=C(N)N=C(N)N1c1ccc(SSc2ccc(N3C(N)=NC(N)=NC3(C)C)cc2)cc1.Cl.Cl
- Delta MST [2]: 0.1 days
- Delta MST [3]: 0.1 days
- Delta MST [4]: 0.5 days

SMILES: Cl.Cl.NC1=NC2(CCCCC2)NC(Nc2ccc(CCc3ccc(NC4=NC5(CCCCC5)NC(N)=N4)cc3)cc2)=N1
- Delta MST [2]: 0.2 days
- Delta MST [3]: 0.2 days
- Delta MST [4]: 0.2 days

SMILES: CC1(C)N=C(N)N=C(N)N1c1ccc(CC(Cc2ccc(N3C(N)=NC(N)=NC3(C)C)cc2)C(=O)O)cc1.Cl.Cl
- Toxic [1]: 2
- Delta MST [2]: 0.2 days
- Delta MST [3]: 0 days
- Delta MST [4]: 0 days

SMILES: CC1(C)N=C(N)NC(Nc2ccc(CCc3ccc(NC4=NC(C)(C)N=C(N)N4)cc3)cc2)=N1.Cl
- Toxic [1]: 3
- Delta MST [2]: 0.8 days
- Delta MST [3]: 0.2 days
- Delta MST [4]: 0 days
